Data as given in ChEMBL document CHEMBL5058577, “EUbOPEN Chemogenomics Library 2 (Multiplex)” (2022).

Tested on: Fibroblast
Assay: Multiplex assay against human fibroblast
Type: toxicity, cell-based
Outline: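 Phenotypes for tubulin, mitochondrial mass and membrane permeability are expressed as per cents of healthy-nucleus cells. Cells were stained live at seeding with Hoechst33342, BioTracker Green Microtubule Cytoskeleton Dye, MitoTracker Red and Annexin V Alexa Fluor 680, then imaged after compound addition on a CQ1 microscope at 37°C and 5% CO2. Machine-learning gating in CellPathfinder separated Hoechst high-intensity objects from normal cells, divided normal cells by nuclear state (healthy, pyknosed, fragmented) and divided pyknosed cells into mitotic or apoptotic.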

[1] = 12 h, 1 µM, compound concentration 1 uM, replicate 1
[2] = 12 h, 1 µM, compound concentration 1 uM, replicate 2
[3] = 12 h, 10 µM, compound concentration 10 uM, replicate 1
[4] = 12 h, 10 µM, compound concentration 10 uM, replicate 2
[5] = 24 h, 1 µM, compound concentration 1 uM, replicate 1
[6] = 24 h, 1 µM, compound concentration 1 uM, replicate 2
[7] = 24 h, 10 µM, compound concentration 10 uM, replicate 1
[8] = 24 h, 10 µM, compound concentration 10 uM, replicate 2
[9] = 48 h, 1 µM, compound concentration 1 uM, replicate 1
[10] = 48 h, 1 µM, compound concentration 1 uM, replicate 2
[11] = 48 h, 10 µM, compound concentration 10 uM, replicate 1
[12] = 48 h, 10 µM, compound concentration 10 uM, replicate 2

Br.CS(=O)(=O)Nc1c(O)ccc2c1CCCC2C1=NCCN1 (configuration not stated)
Population Apoptotic (%) [1]: 17%
Population Fragmented Nuclei (%) [1]: 9%
Population Healthy Nuclei (%) [1]: 76%
Population Hoechst High Intensity Objects (%) [1]: 1%
Population Membrane Permeable-Phenotype (%) [1]: 0%
Population Mitochondria Different-Phenotype (%) [1]: 5%
Population Mitotic Cells (%) [1]: 82%
Population Normal (%) [1]: 98%
Population Pyknosed Nuclei (%) [1]: 14%
Population Tubulin-Different-Phenotype (%) [1]: 20%
Total Cell Count [1]: 167
Population Apoptotic (%) [2]: 31%
Population Fragmented Nuclei (%) [2]: 32%
Population Healthy Nuclei (%) [2]: 47%
Population Hoechst High Intensity Objects (%) [2]: 8%
Population Membrane Permeable-Phenotype (%) [2]: 7%
Population Mitochondria Different-Phenotype (%) [2]: 8%
Population Mitotic Cells (%) [2]: 68%
Population Normal (%) [2]: 91%
Population Pyknosed Nuclei (%) [2]: 19%
Population Tubulin-Different-Phenotype (%) [2]: 38%
Total Cell Count [2]: 192
Population Apoptotic (%) [3]: 38%
Population Fragmented Nuclei (%) [3]: 20%
Population Healthy Nuclei (%) [3]: 47%
Population Hoechst High Intensity Objects (%) [3]: 6%
Population Membrane Permeable-Phenotype (%) [3]: 1%
Population Mitochondria Different-Phenotype (%) [3]: 7%
Population Mitotic Cells (%) [3]: 61%
Population Normal (%) [3]: 93%
Population Pyknosed Nuclei (%) [3]: 31%
Population Tubulin-Different-Phenotype (%) [3]: 21%
Total Cell Count [3]: 148
Population Apoptotic (%) [4]: 33%
Population Fragmented Nuclei (%) [4]: 38%
Population Healthy Nuclei (%) [4]: 45%
Population Hoechst High Intensity Objects (%) [4]: 0%
Population Membrane Permeable-Phenotype (%) [4]: 12%
Population Mitochondria Different-Phenotype (%) [4]: 5%
Population Mitotic Cells (%) [4]: 66%
Population Normal (%) [4]: 99%
Population Pyknosed Nuclei (%) [4]: 16%
Population Tubulin-Different-Phenotype (%) [4]: 43%
Total Cell Count [4]: 129
Population Apoptotic (%) [5]: 56%
Population Fragmented Nuclei (%) [5]: 12%
Population Healthy Nuclei (%) [5]: 77%
Population Hoechst High Intensity Objects (%) [5]: 1%
Population Membrane Permeable-Phenotype (%) [5]: 0%
Population Mitochondria Different-Phenotype (%) [5]: 3%
Population Mitotic Cells (%) [5]: 43%
Population Normal (%) [5]: 98%
Population Pyknosed Nuclei (%) [5]: 10%
Population Tubulin-Different-Phenotype (%) [5]: 16%
Total Cell Count [5]: 159
Population Apoptotic (%) [6]: 33%
Population Fragmented Nuclei (%) [6]: 25%
Population Healthy Nuclei (%) [6]: 60%
Population Hoechst High Intensity Objects (%) [6]: 7%
Population Membrane Permeable-Phenotype (%) [6]: 2%
Population Mitochondria Different-Phenotype (%) [6]: 7%
Population Mitotic Cells (%) [6]: 66%
Population Normal (%) [6]: 92%
Population Pyknosed Nuclei (%) [6]: 14%
Population Tubulin-Different-Phenotype (%) [6]: 41%
Total Cell Count [6]: 180
Population Apoptotic (%) [7]: 48%
Population Fragmented Nuclei (%) [7]: 16%
Population Healthy Nuclei (%) [7]: 60%
Population Hoechst High Intensity Objects (%) [7]: 3%
Population Membrane Permeable-Phenotype (%) [7]: 0%
Population Mitochondria Different-Phenotype (%) [7]: 2%
Population Mitotic Cells (%) [7]: 51%
Population Normal (%) [7]: 96%
Population Pyknosed Nuclei (%) [7]: 23%
Population Tubulin-Different-Phenotype (%) [7]: 24%
Total Cell Count [7]: 148
Population Apoptotic (%) [8]: 41%
Population Fragmented Nuclei (%) [8]: 41%
Population Healthy Nuclei (%) [8]: 44%
Population Hoechst High Intensity Objects (%) [8]: 0%
Population Membrane Permeable-Phenotype (%) [8]: 10%
Population Mitochondria Different-Phenotype (%) [8]: 10%
Population Mitotic Cells (%) [8]: 58%
Population Normal (%) [8]: 99%
Population Pyknosed Nuclei (%) [8]: 13%
Population Tubulin-Different-Phenotype (%) [8]: 41%
Total Cell Count [8]: 130
Population Apoptotic (%) [9]: 57%
Population Fragmented Nuclei (%) [9]: 14%
Population Healthy Nuclei (%) [9]: 76%
Population Hoechst High Intensity Objects (%) [9]: 4%
Population Membrane Permeable-Phenotype (%) [9]: 4%
Population Mitochondria Different-Phenotype (%) [9]: 3%
Population Mitotic Cells (%) [9]: 42%
Population Normal (%) [9]: 95%
Population Pyknosed Nuclei (%) [9]: 8%
Population Tubulin-Different-Phenotype (%) [9]: 24%
Total Cell Count [9]: 167
Population Apoptotic (%) [10]: 38%
Population Fragmented Nuclei (%) [10]: 26%
Population Healthy Nuclei (%) [10]: 61%
Population Hoechst High Intensity Objects (%) [10]: 5%
Population Membrane Permeable-Phenotype (%) [10]: 0%
Population Mitochondria Different-Phenotype (%) [10]: 9%
Population Mitotic Cells (%) [10]: 61%
Population Normal (%) [10]: 94%
Population Pyknosed Nuclei (%) [10]: 12%
Population Tubulin-Different-Phenotype (%) [10]: 41%
Total Cell Count [10]: 177
Population Apoptotic (%) [11]: 61%
Population Fragmented Nuclei (%) [11]: 22%
Population Healthy Nuclei (%) [11]: 61%
Population Hoechst High Intensity Objects (%) [11]: 6%
Population Membrane Permeable-Phenotype (%) [11]: 1%
Population Mitochondria Different-Phenotype (%) [11]: 2%
Population Mitotic Cells (%) [11]: 38%
Population Normal (%) [11]: 93%
Population Pyknosed Nuclei (%) [11]: 15%
Population Tubulin-Different-Phenotype (%) [11]: 21%
Total Cell Count [11]: 145
Population Apoptotic (%) [12]: 33%
Population Fragmented Nuclei (%) [12]: 48%
Population Healthy Nuclei (%) [12]: 44%
Population Hoechst High Intensity Objects (%) [12]: 1%
Population Membrane Permeable-Phenotype (%) [12]: 3%
Population Mitochondria Different-Phenotype (%) [12]: 9%
Population Mitotic Cells (%) [12]: 66%
Population Normal (%) [12]: 98%
Population Pyknosed Nuclei (%) [12]: 7%
Population Tubulin-Different-Phenotype (%) [12]: 45%
Total Cell Count [12]: 127
